Data set [1] in a line: folding enthalpy; higher = less favourable; fluorescence melt of hairpins on a sequencing array, two-state fit. To be noted: sodium 0.088 M. In a few lines: (§1)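 Cy3 fluorescence of library hairpins on a sequenced MiSeq flow cell, with annealed Cy3 and quencher oligos, was imaged in 50 mM Na-HEPES pH 8.0, 25 mM NaCl in 2.5 °C steps up to 60 °C. Signals were normalised to pre-quench Cy3 and to control variants. Melting temperature and folding enthalpy came from bootstrapped two-state fits, inverse-variance combined over four replicates. Fitted temperatures were raised by 9.35 °C to match UV melts.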

Data set [2] is described as follows: melting temperature; fluorescence melt of hairpins on a sequencing array, two-state fit, raised by 9.35 °C to match UV melts. To be noted: sodium 0.088 M. In a few lines:
as §1

Consider GCCGGGCGAAAGCGAGGC (((..((....))..))), for which, in data set [1], the folding enthalpy was -43.3 kcal/mol. Further, in data set [2], the Tm worked out at 66.1 °C.
The corresponding values for GTCGTTGGAAACAATGAC (((.(((....))).))) are -32.5 kcal/mol and 48.3 °C.
In the case of GTGTCTGGAAACAGACGC (.(((((....))))).), the folding enthalpy in data set [1] was -33.4 kcal/mol. Further, the Tm in data set [2] worked out at 54.7 °C.
As for GATCGCACTTGCGATC ((((((....)))))), the folding enthalpy in data set [1] was -32.3 kcal/mol. Also, the Tm in data set [2] was 69.1 °C.
Taken in the same sequence, the figures for GATCGGAGTCCCGATC ((((((....)))))) were -33.8 kcal/mol and 55.3 °C.
Taken in the same sequence, the figures for GGAACCCGAAAGGGGTCC (((.(((....))).))) were -30.4 kcal/mol and 68.2 °C.
Taken in the same sequence, the figures for GCGAGCGAAAGCTCACGC ((((((....)))..))) were -14.8 kcal/mol and 60.8 °C.
Regarding GCCTTTGGAAACAAAGGC (((((((....))))))), the folding enthalpy in data set [1] is -38.4 kcal/mol. The Tm in data set [2] was 66.7 °C.
Taken in the same sequence, the figures for GGATGCGAAAGCATGTCC ((((((....)))..))) were -11.7 kcal/mol and 35.9 °C.
In the case of GTTGCCGGAAACGGTGAC ((..(((....)))..)), the folding enthalpy in data set [1] was -22.8 kcal/mol. Besides, in data set [2], the Tm is 47.8 °C.
The corresponding values for AATGTGAAAACATT (((((....))))) are -15 kcal/mol and 37.8 °C.
Taken in the same sequence, the figures for GATCGGAGACCGATC ((((((...)))))) were -30.9 kcal/mol and 56.7 °C.
The corresponding values for GCTTTATCGAAAGATAGC (((..(((....)))))) are -12.2 kcal/mol and 31.6 °C.
Take GCGTGGCGAAAGCAAAGC ((.(.((....)).).)): in data set [1], the folding enthalpy was -17.4 kcal/mol. Also, the Tm in data set [2] came to 52.1 °C.
For GATCATTGAATGATC ((((((...)))))), the folding enthalpy in data set [1] was -35.9 kcal/mol. In addition, the Tm in data set [2] was 44.4 °C.
Taken in the same sequence, the figures for GCTGCCGAAAGGCTTAGC ((((((....)))..))) were -16.1 kcal/mol and 45.2 °C.
Taken in the same sequence, the figures for GAACTTGAAAAAGTTC ((((((....)))))) were -28.8 kcal/mol and 49.7 °C.
The corresponding values for GGACTGCGAAAGCATTCC (((.(((....))).))) are -29.8 kcal/mol and 48.5 °C.
In the case of GATCTTCCGTAAGATC ((((((....)))))), the folding enthalpy in data set [1] is -29.8 kcal/mol. For the same sequence, the Tm in data set [2] came to 43.8 °C.
The corresponding values for GCAAAGCGAAAGCGTCGC ((.(.((....)).).)) are -23.7 kcal/mol and 60.2 °C.
GCGGAGCGAAAGCAGCGC (((..((....))..))): the folding enthalpy in data set [1] is -17.1 kcal/mol. In data set [2], the Tm came out at 58 °C.
Taken in the same sequence, the figures for GTTCAGAAATGAAC (((((....))))) were -21.2 kcal/mol and 41.8 °C.
The corresponding values for GATCTCGGTGAGATC ((((((...)))))) are -12.9 kcal/mol and 55.9 °C.
The corresponding values for GCCAGGCGAAAGCTCGGC (((..((....))..))) are -38.4 kcal/mol and 59.8 °C.
Take GACGGTGGAAACACCGCC (.(((((....))))).): the folding enthalpy in data set [1] was -12.7 kcal/mol. Further, the Tm in data set [2] came to 50.4 °C.
The corresponding values for GTTGTTGAAAAACAAC ((((((....)))))) are -38.2 kcal/mol and 51.9 °C.
On to GGAAACCGAAAGGTTCC (((.(((....)))))), for which, in data set [1], the folding enthalpy was -18.8 kcal/mol. Further, in data set [2], the Tm amounted to 51.9 °C.
Taken in the same sequence, the figures for GTGCCCGAAAGGGTTCAC ((((((....)))..))) were -11.8 kcal/mol and 41.1 °C.
Taken in the same sequence, the figures for GTGCGTGGAAACATGCGC (.((.((....)).)).) were -29.6 kcal/mol and 49.5 °C.
The corresponding values for GGTAGGCGAAAGCCAACC (((.(((....))).))) are -28.1 kcal/mol and 57.6 °C.
As to GTGGCTGGAAACGGCTAC ((.((.(....).)).)), the folding enthalpy in data set [1] is -24.2 kcal/mol. The Tm in data set [2] amounted to 44 °C.
Taken in the same sequence, the figures for GCAACGCGAAAGCGTGC (((.(((....)))))) were -14.2 kcal/mol and 69.1 °C.
The corresponding values for GAGCACGGAAACGCGCTC ((((.((....)).)))) are -42.9 kcal/mol and 55.3 °C.
Taken in the same sequence, the figures for GCCTCGCGAAAGCCACGC ((.(.((....)).).)) were -6.05 kcal/mol and 20.5 °C.
Regarding GGTGGGGGAAACCCCATC (.(((((....))))).), the folding enthalpy in data set [1] is -24.2 kcal/mol. Also, the Tm in data set [2] is 51.3 °C.
The corresponding values for GTATGCGAAAGCAATTAC ((((((....)))..))) are -10.7 kcal/mol and 28.2 °C.
Taken in the same sequence, the figures for GAATACGAAAGTAGTTC ((((((....))).))) were -10.9 kcal/mol and 26.8 °C.

The values above are taken from the array DNA melting data of Ke et al. (doi:10.1101/2024.01.08.574731).
